Results as given in article PMC6263297 (Drug Design, Development and Therapy, 2018).
Where two headings read alike, the source gives them in different places.

Legend:
PDE4 enzyme = details: in vitro; cited from earlier work
[1] = system: acute exacerbations of COPD; details: treated over 4 weeks; cited from earlier work
[2] = cited from earlier work
[3] = cited from earlier work; remark: listed apart in the source
patients with asthma = details: oral 0.10, 0.25, and 0.50 mg once daily; cited from earlier work
[4] = Safety assessment: treatment-related adverse events; format: in vivo, human (healthy Chinese volunteers)
Outline: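 The same 12 volunteers received three single-dose periods (0.25, 0.375, 0.5 mg orally after >10 h fast, 10-day washouts), then 0.375 mg once daily for 11 days. Adverse events were collected by interview and monitoring and graded for relation to treatment (probably/possibly). Vital signs, physical examination, clinical laboratory tests and ECG were done at screening and at study completion.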

[5] = format: in vivo, human (healthy Chinese volunteers); details: single doses over the range 0.25–0.50 mg
[6] = after receiving 0.5 mg roflumilast
[7] = single and multiple oral doses, all subjects
[8] = single- and multiple-dose studies together

O=C(Nc1c(Cl)cncc1Cl)c1ccc(OC(F)F)c(OCC2CC2)c1 [Roflumilast]
potency upon inhibition of the PDE4 enzyme relative to roflumilast N-oxide (PDE4 enzyme): three times more potent | percentage of sputum neutrophils [1]: statistically significant greater reduction | sputum myeloperoxidase concentration [1]: statistically significant greater reduction | effective half-life (t1/2) ([2]; after dosing of 0.5 mg roflumilast): 8 to 31 h | effect of food intake on Cmax (decrease) ([2]; food intake): ~ 40% | effect of food intake on Tmax (delay) ([2]; food intake): 1 h | effect of food intake on the total inhibitory activity of PDE4 ([2]; food intake): does not affect | number of AEs reported ([3]; 15 subjects after receiving 0.5 mg roflumilast): 59 | Abdominal discomfort, share of subjects [3, 6]: 20% | Headache, share of subjects [3, 6]: 46.7% | Nausea, share of subjects [3, 6]: 20% | subjects who exited the study because of AEs ([3]; of 19 subjects, erectile dysfunction, visual flicker, blurred vision): 2 subjects | effect on forced expiratory volume in 1 second (patients with asthma): statistically significant effects with dose-related increases from baseline | number of TRAEs reported ([4]; 0.25 mg single dose): Seven | number of TRAEs reported ([4]; 0.375 mg multiple doses): 25 | serious adverse events ([4]; across the trial): no serious adverse events | overall safety and tolerability ([4]; healthy Chinese volunteers, single doses 0.25–0.5 mg and multiple doses 0.375 mg): safe and well-tolerated | Any adverse event: number of subjects (%) reporting TRAEs ([4]; multiple doses 0.375 mg (n=12)): 12 subjects (%) | number of TRAEs of moderate degree ([4]; presenting as acute gastroenteritis): one | number of TRAEs of severe degree ([4]; presenting as diarrhea): one | Diarrhea, share of subjects [4, 7]: 30.8% | Dizziness, share of subjects [4, 7]: 53.8% | Elevated creatine kinase level, share of subjects [4, 7]: 15.4% | Elevated total bilirubin level, share of subjects [4, 7]: 15.4% | Headache, share of subjects [4, 7]: 23.1% | Nausea, share of subjects [4, 7]: 53.8% | Upper respiratory tract infection, share of subjects [4, 7]: 23.1% | number of TRAEs of mild degree [4, 8]: Forty-six | total number of treatment-related adverse events [4, 8]: 48 | mean t1/2 over the three single-dose groups [5]: ~ 20 hours
